{"source": "paper PMC4857052", "about": "(Molecular pharmacology, 2012)", "key": {"[1]": {"system": "TbT1 (P1-type nucleoside transporter)", "experiment": "[3H]-thymidine transport in bloodstream forms", "type": "cell-based, Trypanosoma brucei brucei", "conditions": "for effect on [3H]-thymidine transport (in words): bloodstream forms"}, "[2]": {"target": "P1-type nucleoside transporter", "experiment": "[3H]-inosine uptake in bloodstream forms", "type": "cell-based, Trypanosoma brucei brucei", "conditions": "read-out: Ki for inhibition of inosine uptake; monophasic, n = 4", "summary_of_the_method": "(§1)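 Log-phase cells were washed into HEPES/bicarbonate glucose buffer (pH 7.3) at 1 × 10^8/ml and mixed with an equal volume of [3H]-permeant, with or without unlabeled competitor, at ambient temperature. Uptake was stopped with ice-cold buffer containing saturating unlabeled permeant, then cells were spun through oil. Counts were corrected for nonspecific binding and Km, Vmax and Ki obtained by curve fitting. Runs were in triplicate. Thymidine: 10 μM label, 15 min. Orotic acid: 10 min.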"}, "[3]": {"system": "s427WT T. b. brucei bloodstream forms", "experiment": "Kinetic parameters of pyrimidine transport in wild-type bloodstream forms", "type": "cell-based, Trypanosoma brucei brucei", "conditions": "[3H]-permeant; strain s427WT", "summary_of_the_method": "as §1"}, "5F-2′dURes trypanosomes": {"system": "5F-2′dURes trypanosomes", "experiment": "[3H]-thymidine uptake in 5F-2′dURes", "type": "cell-based, Trypanosoma brucei brucei", "summary_of_the_method": "as §1"}, "TbU1": {"target": "TbU1", "conditions": "procyclic forms (PCF); NE = no effect on uptake at concentration indicated; ref De Koning and Jarvis (1998), Papageorgiou et al. (2005), Gudin et al. (2006); cited from earlier work"}, "TbU2": {"target": "TbU2", "conditions": "read-out: Ki, U2; procyclic forms (PCF); ref De Koning and Jarvis (1998), Papageorgiou et al. (2005), Gudin et al. (2006); cited from earlier work"}, "[4]": {"system": "T. b. brucei bloodstream forms strain 427 WT", "experiment": "Alamar blue drug sensitivity assay, wild-type", "type": "cell-based, Trypanosoma brucei brucei", "conditions": "for EC50: Trypanosoma brucei", "summary_of_the_method": "(§2)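 Bloodstream-form T. b. brucei s427 grown in HMI-9 with 10% FBS at 37°C under 5% CO2. Resistant lines were made by months of stepwise-increasing exposure to the analog, then cloned by limiting dilution. Viability was read by resazurin (Alamar blue) reduction. Thymidine rescue was tested by adding 100 μM thymidine.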"}, "5FURes T. b. brucei": {"system": "5FURes T. b. brucei", "experiment": "Alamar blue drug sensitivity assay, 5FURes", "type": "cell-based, Trypanosoma brucei brucei", "summary_of_the_method": "as §2"}, "5FOARes T. b. brucei": {"system": "5FOARes T. b. brucei", "experiment": "Alamar blue drug sensitivity assay, 5FOARes", "type": "cell-based, Trypanosoma brucei brucei", "summary_of_the_method": "as §2"}, "5F-2′dURes T. b. brucei": {"system": "5F-2′dURes T. b. brucei", "experiment": "Alamar blue drug sensitivity assay, 5F-2′dURes", "type": "cell-based, Trypanosoma brucei brucei", "summary_of_the_method": "as §2"}, "5F-2′dURes cells": {"system": "5F-2′dURes cells", "experiment": "Metabolomic analysis of treated 5F-2′dURes cells", "type": "cell-based, Trypanosoma brucei brucei", "conditions": "100 μM, 8 hours"}, "[5]": {"system": "DNA of T. brucei bloodstream forms", "experiment": "Incorporation into DNA", "type": "cell-based, Trypanosoma brucei brucei", "conditions": "100 μM, 12 hours; natural deoxynucleotides 500-5000-fold above detection limit", "summary_of_the_method": "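Bloodstream forms were exposed to 100 μM test compound for 12 h (37°C, 5% CO2), with untreated parallel controls. DNA was extracted by SDS/RNase A lysis overnight at 37°C and phenol/chloroform, then digested with 1000 units exonuclease III at 37°C for 48 h. The digest was mixed 1:3 with acetonitrile, centrifuged, and the supernatant analysed by HILIC–high-resolution LC-MS.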"}, "[6]": {"system": "variant surface glycoprotein", "experiment": "Effect on glycosylation / variant surface glycoprotein content", "type": "cell-based, Trypanosoma brucei brucei", "conditions": "100 μM"}, "[7]": {"system": "T. b. brucei bloodstream forms", "experiment": "[3H]-orotic acid uptake, wild-type bloodstream forms", "type": "cell-based, Trypanosoma brucei brucei"}, "5-FOARes trypanosomes": {"system": "5-FOARes trypanosomes", "experiment": "[3H]-orotic acid uptake, 5-FOARes versus wild-type", "type": "cell-based, Trypanosoma brucei brucei", "conditions": "over 10 min; two experiments", "summary_of_the_method": "as §1"}, "[8]": {"conditions": "resistance factor: IC50(resistant clone)/IC50(WT)"}}, "note": "Several values for one entry are separate records, joined by “and”; a condition that tells them apart may be missing. Equal values may be shown once. Read-outs that look alike come from different tables or passages of the source.", "data": [{"smiles": "Cc1cn([C@H]2C[C@H](O)[C@@H](CO)O2)c(=O)[nH]c1=O", "note": "[Thymidine]", "values": [{"measurement": "rate of [3H]-thymidine transport", "setting": "[1]; 10 μM thymidine, 5-30 min", "value": "0.0015 ± 0.0003 pmol(10^7 cells)^−1s^−1"}, {"measurement": "Km", "setting": "[1]; read-out: Km, T1, bloodstream forms (BSF)", "value": "1240 ± 310", "unit": "µM"}, {"measurement": "Ki", "setting": "[2]", "value": "214 ± 51", "unit": "µM"}, {"measurement": "Km", "setting": "[3]", "value": "1240 ± 310", "unit": "µM"}, {"measurement": "Vmax", "setting": "[3]", "value": "0.067 ± 0.008 pmol (10^7 cells)^−1s^−1"}, {"measurement": "increase in thymidine affinity relative to wild-type", "setting": "5F-2′dURes trypanosomes", "value": "> 50", "unit": "fold"}, {"measurement": "increase in transport efficiency relative to wild-type", "setting": "5F-2′dURes trypanosomes", "value": "six-fold"}, {"measurement": "Vmax of [3H]-thymidine uptake", "setting": "5F-2′dURes trypanosomes; 10 μM [3H]-thymidine", "value": "0.013 ± 0.002 pmol(10^7 cells)^−1s^−1"}, {"measurement": "Km", "setting": "5F-2′dURes trypanosomes; read-out: Km of [3H]-thymidine uptake, 10 μM [3H]-thymidine", "value": "22 ± 3", "unit": "µM"}, {"measurement": "Ki, U1", "setting": "TbU1", "value": "NE, 1000"}, {"measurement": "Ki", "setting": "TbU2", "value": "0.38 ± 0.07", "unit": "µM"}]}, {"smiles": "O=c1[nH]c(=O)n([C@H]2C[C@H](O)[C@@H](CO)O2)cc1F", "note": "[5Fl-2’-dUrd, 5-fluoro-2′-deoxyuridine]", "values": [{"measurement": "EC50", "setting": "[4]; read-out: EC50, WT, Mean, Alamar blue assay, wild-type sensitive control strain", "value": 5.2, "unit": "µM"}, {"measurement": "EC50", "setting": "[4]; wild-type, thymidine-free HMI-9 with 100 μM thymidine added", "value": "18.6 ± 3", "unit": "µM"}, {"measurement": "EC50", "setting": "[4]; wild-type, thymidine-free version of HMI-9", "value": "0.77 ± 0.3", "unit": "µM"}, {"measurement": "reduction of sensitivity by addition of 100 μM thymidine", "setting": "[4]; wild-type", "value": 24, "unit": "fold"}, {"measurement": "EC50", "setting": "5FURes T. b. brucei; Trypanosoma brucei, read-out: EC50, 5FURes, Mean", "value": 3.2, "unit": "µM"}, {"measurement": "RF, 5FURes", "setting": "5FURes T. b. brucei; [8]", "value": 0.61}, {"measurement": "EC50", "setting": "5FOARes T. b. brucei; Trypanosoma brucei, read-out: EC50, 5FOARes, Mean", "value": 31, "unit": "µM"}, {"measurement": "RF, 5FOARes", "setting": "5FOARes T. b. brucei; [8]", "value": 5.9}, {"measurement": "reduction of sensitivity by addition of 100 μM thymidine", "setting": "5F-2′dURes T. b. brucei; 5F-2′dURes cells", "value": "> 600", "unit": "fold"}, {"measurement": "EC50", "setting": "5F-2′dURes T. b. brucei; Trypanosoma brucei, read-out: EC50, 5F-2′dURes, Mean", "value": 4300, "unit": "µM"}, {"measurement": "RF, 5F-2′dURes", "setting": "5F-2′dURes T. b. brucei; [8]", "value": 825}, {"measurement": "increase in dUMP in treated 5F-2′dURes cells relative to untreated wild-type cells", "setting": "5F-2′dURes cells", "value": "two-fold"}, {"measurement": "5F-dUMP in DNA digest", "setting": "[5]", "value": "No 5F-dUMP was detected"}, {"measurement": "changes in variant surface glycoprotein content", "setting": "[6]", "value": "no detectable changes"}]}, {"smiles": "O=C(O)c1cc(=O)[nH]c(=O)[nH]1", "note": "[Orotic acid]", "values": [{"measurement": "effect on [3H]-thymidine transport (in words)", "setting": "[1]", "value": "little or no effect"}, {"measurement": "uptake rate as fraction of the transport rate of [3H]-uracil and [3H]-5-FU", "setting": "[7]", "value": "≤ 1", "unit": "%"}, {"measurement": "reduction of [3H]-orotic acid uptake in 5-FOARes relative to wild-type", "setting": "5-FOARes trypanosomes", "value": "68.1% and 62.8%"}]}, {"smiles": "Nc1ccn([C@@H]2O[C@H](CO)[C@@H](O)[C@H]2O)c(=O)n1", "note": "[Cytidine]", "values": [{"measurement": "effect on [3H]-thymidine transport (in words)", "setting": "[1]", "value": "little or no effect"}, {"measurement": "Ki, U1", "setting": "TbU1", "value": "NE, 1000"}, {"measurement": "Ki", "setting": "TbU2", "value": "0.057 ± 0.019", "unit": "µM"}]}]}
